In brackets after ≈: the same amount, converted by molar mass. Activity calls are given as the source filed them. No cut-off for these calls is given here.
Experiments:
Human alphaherpesvirus 1 [1] = test: Antiviral activity against ACV-resistant Herpes simplex virus 1 AR-29 infected in African green monkey Vero cells assessed as inhibition of viral adsorption at 12.5 ug/mL preincubated for 30 mins and measured after 1 hr by plaque reduction assay relative to control; format: functional; details: Human alphaherpesvirus 1, AR-29, Vero
In short: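 Vero cells pre-chilled 30 min at 4 °C, then given mangiferin (3.12–25 μg/mL) together with HSV-1 AR-29 (10^5 PFU/mL) for 1 h adsorption at 4 °C. Plaque reduction assay follows: nutrient agarose overlay with 25 mM MgCl2, 72 h at 37 °C/5% CO2, formaldehyde fixation, crystal violet stain. %VI = [1 − PFU treated/PFU virus control] × 100.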

Human alphaherpesvirus 1 [2] = test: Antiviral activity against ACV-resistant Herpes simplex virus 1 AR-29 infected in male Balb/c mouse assessed as reduction in ulcerated lesion at 0.7% w/w applied topically 5 times a day at 3 hrs interval for 10 days measured on day 5 post infection; format: functional, organism-based
In short: (§1)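 Balb/c mice, 5 weeks old, six per group. Right mid-flank depilated under i.p. anaesthesia, needle-scarified 24 h later and inoculated with 70 μL HSV-1 AR-29 (10^5 PFU/mL). Topical 0.7% w/w O/W emulsion or ACV cream (50 mg/g) starts 4 h post-infection, 5 times daily for 10 days. Lesions are scored daily.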

[3] = Toxicity in Balb/c mouse infected with ACV-sensitive Herpes simplex virus 1 KOS assessed as effect on body weight at 0.7% w/w applied topically 5 times a day at 3 hrs interval for 10 days measured on day 10 post infection; details: in vivo, topical_or_ocular
[4] = Toxicity in Balb/c mouse infected with ACV-resistant Herpes simplex virus 1 AR-29 assessed as death at 0.7% w/w applied topically 5 times a day at 3 hrs interval for 10 days measured on day 10 post infection; details: in vivo, topical_or_ocular
Human alphaherpesvirus 1 [5] = test: Antiviral activity against ACV-sensitive Herpes simplex virus 1 KOS infected in male Balb/c mouse assessed as change in dermis thickness at 0.7% w/w applied topically 5 times a day at 3 hrs interval for 10 days measured on day 10 post infection by H and E staining based histological analysis; details: strain KOS
Human alphaherpesvirus 1 [6] = test: Antiviral activity against ACV-resistant Herpes simplex virus 1 AR-29 infected in female Balb/c mouse assessed as reduction in skin lesion at 0.7% w/w applied topically 5 times a day at 3 hrs interval for 10 days; format: functional, organism-based; in short: as §1
Human alphaherpesvirus 1 [7] = test: Virucidal activity against ACV-resistant Herpes simplex virus 1 AR-29 infected in African green monkey Vero cells assessed as inhibition of viral inhibition at 3.12 to 25 ug/mL measured after 1 hr by plaque reduction assay; format: functional, organism-based
In short: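 HSV-1 AR-29 suspension is incubated with mangiferin (3.12–25 μg/mL) for 1 h at 37 °C, then titrated by plaque reduction on Vero cells. Agarose/MgCl2 overlay, 72 h, crystal violet stain. %VI is taken against virus control. Triplicate independent experiments.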

Human alphaherpesvirus 1 [8] = test: Antiviral activity against ACV-sensitive Herpes simplex virus 1 KOS infected in African green monkey Vero cells assessed as inhibition of viral infection at 25 ug/ml measured after 72 hrs by crystal violet staining based plaque reduction assay relative to control; format: functional; details: Human alphaherpesvirus 1, strain KOS
In short: (§2)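 Plaque reduction in Vero cells. Mangiferin at 3.12, 6.25, 12.5 or 25 μg/mL is added at infection (0 h) with HSV-1 (10^5 PFU/mL). Agarose overlay with 25 mM MgCl2, 72 h at 37 °C/5% CO2, 20% formaldehyde fix, 0.5% crystal violet stain. %VI is taken against virus control. IC50 comes from linear regression of inhibition curves. Triplicate independent experiments.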

Human alphaherpesvirus 1 [9] = test: Antiviral activity against ACV-sensitive Herpes simplex virus 1 KOS infected in African green monkey Vero cells assessed as inhibition of viral infection measured after 72 hrs by crystal violet staining based plaque reduction assay; format: functional, organism-based; details: Human alphaherpesvirus 1, strain KOS; in short: as §2
Human alphaherpesvirus 1 [10] = test: Antiviral activity against ACV-resistant Herpes simplex virus 1 AR-29 infected in African green monkey Vero cells assessed as inhibition of viral infection measured after 72 hrs by crystal violet staining based plaque reduction assay; format: functional, organism-based; details: Human alphaherpesvirus 1, AR-29, Vero; in short: as §2
Human alphaherpesvirus 1 [11] = test: Antiviral activity against ACV-resistant Herpes simplex virus 1 AR-29 infected in male Balb/c mouse assessed as reduction in zosteriform lesion at 0.7% w/w applied topically 5 times a day at 3 hrs interval for 10 days measured on day 5 post infection; format: functional, organism-based; in short: as §1
[12] = Selectivity index, ratio of CC50 for African green monkey Vero cells to IC50 for Herpes simplex virus 1 KOS infected in African green monkey Vero cells; format: toxicity; details: read-out: Ratio CC50/IC50
In short: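 SI = CC50 (Vero, MTT, 72 h) / IC50 from plaque reduction with mangiferin added at infection (0 h) against HSV-1 AR-29 or KOS; IC50 by linear regression of viral inhibition curves.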

Human alphaherpesvirus 1 [13] = test: Antiviral activity against ACV-sensitive Herpes simplex virus 1 KOS infected in African green monkey Vero cells assessed as inhibition of viral adsorption at 3.12 ug/mL preincubated for 30 mins and measured after 1 hr by plaque reduction assay relative to control; format: functional; details: Human alphaherpesvirus 1, strain KOS
In short: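 Vero cells pre-chilled 30 min at 4 °C, then given mangiferin (3.12–25 μg/mL) together with HSV-1 KOS (10^5 PFU/mL); 1 h adsorption at 4 °C, then plaque reduction: agarose/DMEM overlay with 25 mM MgCl2, 72 h at 37 °C, formaldehyde fixation, crystal violet stain. %VI = 1 − PFU treated/PFU virus control; triplicate independent experiments.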

Human alphaherpesvirus 1 [14] = test: Antiviral activity against ACV-resistant Herpes simplex virus 1 AR-29 infected in African green monkey Vero cells assessed as inhibition of viral infection at 6.25 ug/ml measured after 72 hrs by crystal violet staining based plaque reduction assay relative to control; format: functional; details: Human alphaherpesvirus 1, AR-29, Vero; in short: as §2
Human alphaherpesvirus 1 [15] = test: Antiviral activity against ACV-sensitive Herpes simplex virus 1 KOS infected in African green monkey Vero cells assessed as inhibition of viral infection at 6.25 ug/ml measured after 72 hrs by crystal violet staining based plaque reduction assay relative to control; format: functional; details: Human alphaherpesvirus 1, strain KOS
In short: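 Vero monolayers infected with HSV-1 KOS (10^5 PFU/mL) with mangiferin (3.12, 6.25, 12.5, 25 μg/mL) added at infection (0 h). Overlay of nutrient agarose with 25 mM MgCl2; plaques counted after 72 h at 37 °C, 5% CO2, fixed in 20% formaldehyde/PBS and stained with 0.5% crystal violet. %VI versus virus control; triplicate experiments.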

Human alphaherpesvirus 1 [16] = test: Antiviral activity against ACV-sensitive Herpes simplex virus 1 KOS infected in female Balb/c mouse assessed as change in dermis thickness at 0.7% w/w applied topically 5 times a day at 3 hrs interval for 10 days measured on day 10 post infection by H and E staining based histological analysis; details: strain KOS
Human alphaherpesvirus 1 [17] = test: Antiviral activity against ACV-sensitive Herpes simplex virus 1 KOS infected in female Balb/c mouse assessed as change in epidermis thickness at 0.7% w/w applied topically 5 times a day at 3 hrs interval for 10 days measured on day 10 post infection by H and E staining based histological analysis; details: strain KOS
Human alphaherpesvirus 1 [18] = test: Antiviral activity against ACV-resistant Herpes simplex virus 1 AR-29 infected in African green monkey Vero cells assessed as inhibition of viral infection at 3.12 ug/ml measured after 72 hrs by crystal violet staining based plaque reduction assay relative to control; format: functional; details: Human alphaherpesvirus 1, AR-29, Vero; in short: as §2

With `O=c1c2cc(O)c(O)cc2oc2cc(O)c([C@@H]3O[C@H](CO)[C@@H](O)[C@H](O)[C@H]3O)c(O)c12` [MANGIFERIN] the inhibition at 12.5 µg/mL (Human alphaherpesvirus 1 [1]) was 71.3%, the Activity (Human alphaherpesvirus 1 [2]) was “Active” and the Activity [3] was “Non-Toxic”. For the same molecule, the Activity [4] was “Non-Toxic”, the Activity (Human alphaherpesvirus 1 [5]) was “inactive” and the Activity (Human alphaherpesvirus 1 [6]) was “Active”. The inhibition (Human alphaherpesvirus 1 [7]) was “Active”, the inhibition at 25 µg/mL (Human alphaherpesvirus 1 [8]) was 100% and the IC50 (Human alphaherpesvirus 1 [9]) was 3.5 µg/mL (≈ 8.29 µM). The IC50 (Human alphaherpesvirus 1 [10]) was 2.9 µg/mL (≈ 6.87 µM), the Activity (Human alphaherpesvirus 1 [11]) was “Active” and the selectivity ratio [12] was greater than 143. For the same molecule, the inhibition at 3.12 µg/mL (Human alphaherpesvirus 1 [13]) was 29.2%, the inhibition at 6.25 µg/mL (Human alphaherpesvirus 1 [14]) was 94.4% and the inhibition at 6.25 µg/mL (Human alphaherpesvirus 1 [15]) was 93.9%. For the same molecule, the Activity (Human alphaherpesvirus 1 [16]) was “inactive”, the Activity (Human alphaherpesvirus 1 [17]) was “inactive” and the inhibition at 3.12 µg/mL (Human alphaherpesvirus 1 [18]) was 57.6%.
